According to PubChem BioAssay AID651576 (The Scripps Research Institute Molecular Screening Center, 2012):
Calls of active or inactive are those of the source.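 Rule for the calls: active = inhibition of at least 50%, averaged over three replicate wells; inactive = inhibition below 50%.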

system: HCV core protein (core106) dimerization, Hepatitis C virus; assay: disruption of HCV core self-association – biochemical, AlphaScreen luminescence, single dose 15 µM, powder samples, late-stage follow-up (AID 651576); conditions: AlphaScreen GST/Flag-core106 dimerization, at 15 µM, active compounds read high
Method in brief: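 Assay system – HCV core106 dimerization between GST-tagged and Flag-tagged core106 proteins · Quantity – 150 nM of each tagged core106 protein · Repeats – three replicate wells per compound, averaged · Detection – AlphaScreen luminescence · Read-out – percent inhibition of AlphaScreen signal versus uninhibited protein-only wells · Incubation – protein preincubation 1 h at room temperature, 1 h per bead step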

inhibition	SMILES
80%	Cc1cccc(Cc2c(C)nc3nc(SCC(=O)NC4CCN(C(=O)CSc5nc6nc(C)c(Cc7cccc(C)c7)c(C)n6n5)C4)nn3c2C)c1 (centres undefined)
65%	Cc1ccc(Cc2c(C)nc3nc(SCC(=O)NCCN4CCN(CCc5ccccc5)CC4)nn3c2C)cc1
43% (inactive)	Cc1ccc(Cc2c(C)nc3nc(SCC(=O)N4CCN(Cc5ccc(Br)cc5)CC4)nn3c2C)cc1
79%	Cc1ccc(Cc2c(C)nc3nc(SCC(=O)NCCN4CCSCC4)nn3c2C)cc1
